Source: PubChem
TLR9-MyD88 block – inhibitors of TLR9-MyD88 association in cells, primary screen, cell-based, CHO, BLA complementation, fluorescence; Toll-like receptor 9 (Homo sapiens) + Myeloid differentiation primary response protein …; CCF4 FRET ratio; inhibition, % at 4.98 µM; 340,000 compounds, 0.21% hits; AID 504734, 2011;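 active = inhibition above the mean over all tested compounds plus 3 SD, cut at about 21% in these data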
NOD2 RIPK2 PPI – NOD2-RIPK2 binding disruptors in cells, primary screen, fluorescence, CHO cells, BLA complementation; inhibition, % at 4.98 µM; Receptor-interacting serine/threonine-protein kinase 2 (Homo sapiens), O43353; 360,000 compounds, 0.38% hits; CCF4 ratio; AID 624267, 2012; in the data active = inhibition above about 21%
Target sequence (O43353 whole entry, looked up): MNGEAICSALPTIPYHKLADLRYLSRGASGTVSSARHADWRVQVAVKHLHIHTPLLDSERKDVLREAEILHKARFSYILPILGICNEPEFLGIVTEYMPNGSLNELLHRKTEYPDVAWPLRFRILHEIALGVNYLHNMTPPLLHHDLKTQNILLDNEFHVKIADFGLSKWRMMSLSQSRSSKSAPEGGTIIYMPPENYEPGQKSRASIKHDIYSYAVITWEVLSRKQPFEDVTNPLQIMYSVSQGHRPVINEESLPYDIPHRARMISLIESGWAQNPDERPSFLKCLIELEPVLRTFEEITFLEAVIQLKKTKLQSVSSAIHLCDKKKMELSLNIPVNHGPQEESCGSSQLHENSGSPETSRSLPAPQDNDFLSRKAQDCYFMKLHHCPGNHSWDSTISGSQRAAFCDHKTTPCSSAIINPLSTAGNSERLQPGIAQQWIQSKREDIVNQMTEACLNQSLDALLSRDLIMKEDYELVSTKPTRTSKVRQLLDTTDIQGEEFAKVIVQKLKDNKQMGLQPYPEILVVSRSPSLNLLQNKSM
TLR4-MyD88 BLA – inhibitors of TLR4-MyD88 association in cells, primary screen, cell-based, HeLa CL3-4, BLA complementation, FRET ratio | Toll-like receptor 4 (Homo sapiens) + Myeloid differentiation primary response protein … | HeLa CL3-4 TLR4/MyD88 BLA complementation | inhibition, % at 8.4 µM | 200,000 compounds, 0.18% hits | AID 861, 2007; in the data active = inhibition above about 25%
MC4R antag cAMP – MC4R antagonists of cAMP signaling, primary screen, cell-based, TR-FRET, antagonist arm of biased-ligand search; inhibition, % at 6.5 µM; AID 540295, 2011; Melanocortin receptor 4 (Homo sapiens), P32245; 360,000 compounds, 0.48% hits; MC4R-expressing cells, MTII-stimulated cAMP, LANCE TR-FRET;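 active = inhibition above its plate's cutoff, the mean of tested wells on that plate plus 3 SD, cut at about 29% in these data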
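material = U2OS cells stably expressing human melanocortin 4 receptor (MC4R) | also added = Melanotan II challenge | dosing = single nominal compound dose of 6.5 µM | detection = TR-FRET with Eu-cAMP and labeled anti-cAMP, 671 nm | replication = singlicate | timing = compound 30 min, challenge 1 h, detection 1 h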
MC4R barr agon – MC4R agonists recruiting beta-arrestin, primary screen, cell-based, luminescence, agonist arm of biased-ligand search. Melanocortin receptor 4 (Homo sapiens), P32245. U2OS MC4R beta-arrestin complementation; percent of melanotan II response, DMSO zero. activation, % at 8.9 µM. 360,000 compounds, 0.98% hits. AID 540308, 2011;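 active = activation above a per-plate cutoff, the mean activation of sample wells on that plate plus 3 SD, cut at about 8% in these data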
U2OS cAMP counter – nonselective cAMP signaling inhibitors, parental cells, counter-screen for MC4R biased antagonist project, cell-based, TR-FRET, U2OS, forskolin, triplicate | shares compounds with MC4R antag cAMP | LANCE TR-FRET | inhibition, % at 6.5 µM | 1,600 compounds, 26% hits;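 active = mean inhibition over triplicates above the low-control well mean plus 3 SD, set per campaign, cut at about 13% in these data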;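 note: signal is single emission at 671 nm which falls as cellular cAMP rises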
MC4R cAMP antag – MC4R cAMP antagonists, retest, confirmation, cell-based, TR-FRET; shares compounds with MC4R antag cAMP; MC4R-expressing cells, MTII-stimulated cAMP; inhibition, % at 6.5 µM; 1,600 compounds, 27% hits; AID 602195, 2012; in the data active = inhibition above about 29%
MC4R barr conf – MC4R beta-arrestin agonists, retest, confirmation, cell-based, luminescence, U2OS; shares compounds with MC4R barr agon; U2OS MC4R beta-arrestin recruitment; scaled DMSO 0%, Melanotan II 100%; activation, % at 8.9 µM; 2,400 compounds, 31% hits; AID 602192, 2012;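 active = mean activation across replicates above the hit cutoff set in the earlier primary screen, cut at about 8% in these data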
MOR DOR agonist – agonists of MOR-DOR heterodimerization, counter-screen for MC4R biased agonist project, cell-based, luminescence. shares compounds with MC4R barr agon. U2OS PathHunter beta-arrestin, beta-gal luminescence; percent of deltorphin B response, DMSO zero. AID 602194, 2012. activation, % at 9.2 µM. 2,400 compounds, 5.8% hits;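 active = mean activation across replicates exceeds the hit threshold derived in the earlier primary screen, cut at about 18% in these data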
NOD2-RIPK2 conf – NOD2-RIPK2 binding disruptors, retest, confirmation, fluorescence, CHO cells, BLA complementation, triplicate; inhibition, % at 4.98 µM; 1,200 compounds, 70% hits; shares compounds with NOD2 RIPK2 PPI; CCF4 FRET;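 active = mean inhibition across replicates above a set limit taken from the earlier primary screen, cut at about 21% in these data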
NOD2 BLA counter – hits BLA reporter in NOD2-RIPK2 inhibitor counterscreen; AID 624371; CHO BLA reporter, CCF4 FRET ratio; inhibition, % at 4.98 µM; 1,200 compounds, 57% hits; shares compounds with NOD2 RIPK2 PPI;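 active = mean inhibition above the low-control mean inhibition plus three low-control SD, cut at about 11% in these data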
Numbers stand for hits. The list is not random: actives were taken first. Their share in the collection is about 1.8%.

What do the screens show for `O=[N+]([O-])c1cc(S(=O)(=O)Oc2ccccc2)ccc1Cl`?
TLR9-MyD88 block: inactive; NOD2 RIPK2 PPI: 58; MC4R antag cAMP: 30; MC4R barr agon: inactive; U2OS cAMP counter: 35; MC4R cAMP antag: inactive; NOD2-RIPK2 conf: inactive; NOD2 BLA counter: inactive

Results for COc1cc(OC)c(OC)cc1/C=C(\C#N)C(=O)NCc1cccs1 ?
TLR9-MyD88 block: inactive; NOD2 RIPK2 PPI: inactive; MC4R antag cAMP: inactive; MC4R barr agon: inactive

Results for COc1ccc(NC(=O)c2cc(-c3ccc(C)cc3O)n[nH]2)c(OC)c1 ?
TLR9-MyD88 block: inactive; NOD2 RIPK2 PPI: inactive; MC4R antag cAMP: inactive; MC4R barr agon: 10; MC4R barr conf: inactive; MOR DOR agonist: inactive

What do the screens show for `COC(=O)c1ccc(COC(=O)CCS(=O)(=O)c2ccc(C)cc2)cc1`?
TLR9-MyD88 block: inactive; NOD2 RIPK2 PPI: inactive; TLR4-MyD88 BLA: inactive; MC4R antag cAMP: inactive; MC4R barr agon: inactive

What do the screens show for `COc1ccc([N+](=O)[O-])c(S(=O)(=O)c2ccccc2)n1`?
NOD2 RIPK2 PPI: 33; MC4R antag cAMP: 29; MC4R barr agon: inactive; U2OS cAMP counter: 29; MC4R cAMP antag: inactive; NOD2-RIPK2 conf: 59; NOD2 BLA counter: inactive

Results for CCOC(=O)c1cc([N+](=O)[O-])cc([N+](=O)[O-])c1Sc1ncnc2nc[nH]c12 ?
TLR9-MyD88 block: inactive; NOD2 RIPK2 PPI: 39; MC4R antag cAMP: 58; MC4R barr agon: inactive; U2OS cAMP counter: 47; MC4R cAMP antag: 47; NOD2-RIPK2 conf: 67; NOD2 BLA counter: inactive

Results for CC1=NNC(=O)/C1=C\c1cn(-c2ccccc2)nc1-c1cccs1 ?
TLR9-MyD88 block: inactive; NOD2 RIPK2 PPI: 60; TLR4-MyD88 BLA: inactive; MC4R antag cAMP: 47; MC4R barr agon: inactive; U2OS cAMP counter: 22; MC4R cAMP antag: 44; NOD2-RIPK2 conf: 66; NOD2 BLA counter: inactive

How did Nc1[nH]n(-c2ccccc2)c(=O)c1N=Nc1ccc2ncsc2c1 do in these assays?
TLR9-MyD88 block: inactive; NOD2 RIPK2 PPI: inactive; MC4R antag cAMP: inactive; MC4R barr agon: inactive

How did COCCn1c(SCC(=O)N2CCC(C)CC2)nc2c([nH]c3ccccc32)c1=O do in these assays?
TLR9-MyD88 block: inactive; NOD2 RIPK2 PPI: inactive; MC4R antag cAMP: inactive; MC4R barr agon: inactive

Results for O=C(CSc1nnc(NC(=O)C2CC2)s1)Nc1ccccc1C(F)(F)F ?
TLR9-MyD88 block: inactive; NOD2 RIPK2 PPI: inactive; MC4R antag cAMP: inactive; MC4R barr agon: inactive

Results for CN(C)CCOc1ccc(-c2c(-c3ccccc3)sc3ccccc23)cc1 ?
TLR9-MyD88 block: inactive; NOD2 RIPK2 PPI: inactive; MC4R antag cAMP: inactive; MC4R barr agon: 23; MC4R barr conf: 38; MOR DOR agonist: inactive

How did N#CC(C#N)=C1C=CC=CN1/C(=C\c1ccco1)C(=O)c1ccc(Cl)cc1 do in these assays?
TLR9-MyD88 block: inactive; NOD2 RIPK2 PPI: 94; TLR4-MyD88 BLA: inactive; MC4R antag cAMP: 34; MC4R barr agon: inactive; U2OS cAMP counter: 29; MC4R cAMP antag: 43; NOD2-RIPK2 conf: 91; NOD2 BLA counter: 17

Results for CN(Cc1ccccc1)C(=O)[C@@H]1CCCN1C(=O)[C@@H]1CCCN1C(=O)c1cccc2ccccc12 ?
NOD2 RIPK2 PPI: inactive

What do the screens show for `C=CC(=O)N1C/C(=C/c2ccc(Cl)cc2)C(=O)/C(=C\c2ccc(Cl)cc2)C1`?
TLR9-MyD88 block: inactive; NOD2 RIPK2 PPI: 45; MC4R antag cAMP: 45; MC4R barr agon: inactive; U2OS cAMP counter: 22; MC4R cAMP antag: inactive; NOD2-RIPK2 conf: 54; NOD2 BLA counter: inactive

What do the screens show for `N#CC(C#N)=C1C=CC=CN1/C(=C\c1ccco1)C(=O)c1ccc(-c2ccccc2)cc1`?
TLR9-MyD88 block: inactive; NOD2 RIPK2 PPI: 22; TLR4-MyD88 BLA: inactive; MC4R antag cAMP: 31; MC4R barr agon: inactive; U2OS cAMP counter: inactive; MC4R cAMP antag: inactive; NOD2-RIPK2 conf: 78; NOD2 BLA counter: 16

How did Cc1cc(C(=O)OCC(=O)NC(C)c2ccccc2)c(C)o1 (centres undefined) do in these assays?
TLR9-MyD88 block: inactive; NOD2 RIPK2 PPI: inactive; TLR4-MyD88 BLA: inactive; MC4R antag cAMP: inactive; MC4R barr agon: inactive

Results for CCc1nnc(NC(=O)c2nc(S(=O)(=O)Cc3ccc(C)cc3)ncc2Cl)s1 ?
TLR9-MyD88 block: inactive; NOD2 RIPK2 PPI: 26; MC4R antag cAMP: 31; MC4R barr agon: inactive; U2OS cAMP counter: 23; MC4R cAMP antag: 39; NOD2-RIPK2 conf: 34; NOD2 BLA counter: 22

What do the screens show for `O=C(NCc1ccccc1)c1cc(C2CCCN(C(=O)c3ccc4c(c3)CCO4)C2)on1` (centres undefined)?
NOD2 RIPK2 PPI: inactive; MC4R antag cAMP: inactive; MC4R barr agon: inactive

Results for CC1=C/C(=N\OS(=O)(=O)c2ccccc2)C(C)=CC1=O ?
TLR9-MyD88 block: inactive; NOD2 RIPK2 PPI: 54; TLR4-MyD88 BLA: inactive; MC4R antag cAMP: 68; MC4R barr agon: inactive; U2OS cAMP counter: 39; MC4R cAMP antag: 76; NOD2-RIPK2 conf: 51; NOD2 BLA counter: 13
